Consider 15 compounds from ChEMBL document CHEMBL1250472, “"Clicked" bivalent ligands containing curcumin and cholesterol as multifunctional abeta oligomerization inhibitors: design, synthesis, and biological characterization” (J Med Chem, 2010).

The structures appear in SMILES notation. Active and inactive are the calls of the source. The rule behind the calls is not given here.

The target of data set [1] is Amyloid-beta precursor protein (Homo sapiens) (UniProt P05067). Briefly: Inhibition of APP expressed in human MC65 cells assessed as inhibition of amyloid beta oligomer formation at 10 uM by Western blotting after removal of tetracycline. For orientation: Immunoblotting shows a protein as a band on a membrane.
The target is the same in data set [2]. Briefly: Inhibition of APP expressed in human MC65 cells assessed as inhibition of amyloid beta 42 oligomerization by transmission electron microscopy. It counts as cell-based.
The nature of data set [3]: Cellular uptake in human MC65 cells after 24 hrs by immunocytometry. In kind it is ADME, cell-based. Particulars: mc65, 24 h. The essentials: (§1)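 MC65 cells exposed to compound (10 μM) for 24 h, fixed in 4% paraformaldehyde, permeabilized with 0.1% Triton X-100, DAPI-stained. Compound's own fluorescence located by confocal microscopy (excitation 355 and 494 nm). 1.0 μm optical sections through the cell depth, projected into a composite image.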

Data set [4] concerns MC65. In words: Antioxidant activity in human MC65 cells assessed as decrease in oxidative stress by DCFH-DA assay. In kind it is functional, cell-based. The essentials: (§2)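 MC65 cells, 4 × 10^4/well, grown 24 h, then exposed to compounds in Opti-MEM with or without TC for 24 h (blanks with compound only). DCFH-DA loaded at 25 μM final for 30 min at 37 °C, medium replaced, fluorescence read at 485/530 nm. Expressed as % of parallel -TC cultures, n = 5.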

In data set [5] the test system is MC65. In words: Antioxidant activity in human MC65 cells assessed as decrease in lipid peroxidation by DCFH-DA assay. Particulars: in the assay text read “intracellular oxidative stress” for “lipid peroxidation”. In kind it is functional, cell-based. The method in brief: as §2
Data set [6] deals with SH-SY5Y. In words: Cytotoxicity against human SH-SY5Y cells after 48 hrs.
In data set [7] the test system is MC65. In words: Cytoprotective activity against amyloid-beta oligomer-induced cytotoxicity in human MC65 cells after 72 hrs.
For data set [8], the system named is SH-SY5Y. Briefly: Cytoprotective activity against amyloid-beta oligomer-induced cytotoxicity in human SH-SY5Y cells at 16 uM after 48 hrs.
Data set [9] relates to SH-SY5Y. Briefly: Cytoprotective activity against amyloid-beta oligomer-induced cytotoxicity in human SH-SY5Y cells at 2 to 8 uM after 48 hrs.
Data set [10] is described as follows: Cytotoxicity against human MC65 cells after 72 hrs. Conditions: mc65, 72 h.
In data set [11] the target is Amyloid-beta precursor protein (Homo sapiens) (UniProt P05067). Briefly: Inhibition of APP expressed in human MC65 cells assessed as inhibition of amyloid beta oligomer formation at 10 uM by Western blotting. In kind it is cell-based. The essentials: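 MC65 cells, 1 × 10^6/well, exposed to compounds (10 μM) in Opti-MEM with or without TC for 24 h. Lysates (10 μg protein) run on 10-20% tris-tricine SDS-PAGE and blotted with 6E10 (1:2000), HRP secondary, chemiluminescence. Three independent experiments.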

In data set [12] the test system is MC65. In words: Binding affinity to amyloid beta expressed in human MC65 cells after 24 hrs by immunocytometry. In kind it is cell-based. The method in brief:
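MC65 cells, 1 × 10^4/well, given compounds (10 μM) right after TC removal, 24 h. Surface stained with Alexa 488-CTX-B on ice, then fixed in 4% paraformaldehyde and permeabilized with Triton X-100. Stained with A11 oligomer antibody plus Alexa 568 secondary, DAPI counterstain. Confocal imaging; red puncta per cell averaged over five areas.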

In data set [13] the test system is MC65. In words: Binding affinity to cell membrane/lipid raft of human MC65 cells after 24 hrs by immunocytometry. It counts as cell-based. The essentials: as §1
For the next data set, the system named is Spleen. In words: Toxicity against mouse spleen after 24 hrs. In kind it is tissue-based. Conditions: in vitro.
Data set [14] can be described thus: Apparent permeability from apical to basolateral side of human Caco-2 cells. It counts as ADME, cell-based. The method in brief: (§3)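 Caco-2 cells, passages 30-50, grown 21 days on transwell inserts to confluence; TEER >400 ohm·cm² and lucifer yellow permeability <1 × 10^-6 cm/s. Compound at 10 μM added apical or basolateral in HBSS, 37 °C with shaking. Sampling at 30, 60, 120 min, HPLC with fluorescence detection. Permeability calculated by Fick's law; efflux ratio is B-A/A-B.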
(In general: Passage across Caco-2 layers is used to estimate intestinal permeability.)

Data set [15] can be described thus: Apparent permeability from basolateral to apical side of human Caco-2 cells. In kind it is ADME, cell-based. The essentials:
as §3

Data set [16] is described as follows: Cytotoxicity against mouse NK cells after 24 hrs.
Data set [17] deals with SH-SY5Y. In words: Cytoprotective activity against amyloid-beta oligomer-induced cytotoxicity in human SH-SY5Y cells after 48 hrs.

Amyloid-beta precursor protein (Homo sapiens), sequence (P05067 whole entry): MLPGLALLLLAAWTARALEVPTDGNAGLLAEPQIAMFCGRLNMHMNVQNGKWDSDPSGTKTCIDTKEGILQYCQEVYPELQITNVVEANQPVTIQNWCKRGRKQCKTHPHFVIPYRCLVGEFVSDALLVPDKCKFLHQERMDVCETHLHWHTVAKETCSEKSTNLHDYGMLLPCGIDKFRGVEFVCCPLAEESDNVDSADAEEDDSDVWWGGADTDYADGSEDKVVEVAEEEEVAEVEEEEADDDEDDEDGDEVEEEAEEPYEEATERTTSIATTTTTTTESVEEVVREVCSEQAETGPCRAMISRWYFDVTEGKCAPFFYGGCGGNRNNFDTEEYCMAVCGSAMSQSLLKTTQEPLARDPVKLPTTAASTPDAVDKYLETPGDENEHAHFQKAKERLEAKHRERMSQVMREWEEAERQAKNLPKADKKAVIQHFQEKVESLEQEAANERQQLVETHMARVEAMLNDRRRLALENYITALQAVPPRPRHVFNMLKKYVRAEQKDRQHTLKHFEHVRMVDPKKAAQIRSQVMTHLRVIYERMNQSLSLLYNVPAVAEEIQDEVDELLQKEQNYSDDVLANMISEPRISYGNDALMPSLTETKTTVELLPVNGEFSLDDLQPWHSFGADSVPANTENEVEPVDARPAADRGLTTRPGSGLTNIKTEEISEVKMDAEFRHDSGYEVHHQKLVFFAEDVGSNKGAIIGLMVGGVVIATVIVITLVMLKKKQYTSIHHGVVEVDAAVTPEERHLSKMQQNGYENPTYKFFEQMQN

As for `COc1cc(/C=C/C(=O)/C=C(O)/C=C/c2ccc(OCc3cn(CCCCNC(=O)CCNC(=O)CO[C@H]4CC[C@@]5(C)C(=CC[C@H]6[C@@H]7CC[C@H]([C@H](C)CCCC(C)C)[C@@]7(C)CC[C@@H]65)C4)nn3)c(OC)c2)ccc1O`, in data set [1], the inhibition result was “Active”.
On to `COc1cc(/C=C/C(=O)CC(=O)/C=C/c2ccc(O)c(OC)c2)ccc1O` [CURCUMIN], for which the inhibition result in data set [2] was “Active”. The Drug uptake result in data set [3] was “Active”. Also, the outcome in the data set on MC65 [4], in the data set with MC65 [5], with MC65 [7] and with SH-SY5Y [9] was Active. For the same compound, the Activity result with SH-SY5Y [6] is “Toxic”. Also, in the data set with SH-SY5Y [8], the outcome was inactive. In addition, the inhibition entry in data set [1] is “inactive”.
Take `COc1cc(/C=C/C(=O)/C(Cc2cn(CCCCCCNC(=O)CO[C@H]3CC[C@@]4(C)C(=CC[C@H]5[C@@H]6CC[C@H]([C@H](C)CCCC(C)C)[C@@]6(C)CC[C@@H]54)C3)nn2)=C(O)/C=C/c2ccc(O)c(OC)c2)ccc1O`: the inhibition entry in [1] is “inactive”.
For `COc1cc(/C=C/C(=O)/C(Cc2cn(CCCCNC(=O)CCNC(=O)CO[C@H]3CC[C@@]4(C)C(=CC[C@H]5[C@@H]6CC[C@H]([C@H](C)CCCC(C)C)[C@@]6(C)CC[C@@H]54)C3)nn2)=C(O)/C=C/c2ccc(O)c(OC)c2)ccc1O`, the inhibition entry in data set [1] was “Active”.
On to `CCCCNC(=O)CCC(=O)NCCCCCCn1cc(C/C(C(=O)/C=C/c2ccc(O)c(OC)c2)=C(O)\C=C\c2ccc(O)c(OC)c2)nn1`, for which, in [1], the inhibition result was “inactive”.
For `COc1cc(/C=C/C(=O)/C=C(O)/C=C/c2ccc(OCc3cn(CCCCNC(=O)CO[C@H]4CC[C@@]5(C)C(=CC[C@H]6[C@@H]7CC[C@H]([C@H](C)CCCC(C)C)[C@@]7(C)CC[C@@H]65)C4)nn3)c(OC)c2)ccc1O`, in data set [1], the inhibition entry was “inactive”.
For the compound `COc1cc(/C=C/C(=O)/C=C(O)/C=C/c2ccc(OCc3cn(CCCCCCNC(=O)CO[C@H]4CC[C@@]5(C)C(=CC[C@H]6[C@@H]7CC[C@H]([C@H](C)CCCC(C)C)[C@@]7(C)CC[C@@H]65)C4)nn3)c(OC)c2)ccc1O`, the inhibition result in [1] was “inactive”.
As to `COc1cc(/C=C/C(=O)/C=C(O)/C=C/c2ccc(OCc3cn(CCCCCCNC(=O)CCNC(=O)CCNC(=O)CO[C@H]4CC[C@@]5(C)C(=CC[C@H]6[C@@H]7CC[C@H]([C@H](C)CCCC(C)C)[C@@]7(C)CC[C@@H]65)C4)nn3)c(OC)c2)ccc1O`, in [10], the Activity entry is recorded as “Non-toxic”.
Take `COc1cc(/C=C/C(=O)/C(Cc2cn(CCCCCCNC(=O)CCNC(=O)CCNC(=O)CO[C@H]3CC[C@@]4(C)C(=CC[C@H]5[C@@H]6CC[C@H]([C@H](C)CCCC(C)C)[C@@]6(C)CC[C@@H]54)C3)nn2)=C(O)/C=C/c2ccc(O)c(OC)c2)ccc1O`: the inhibition result in [11], in data set [2] and in data set [1] was “Active” in each case. Moreover, the result in the data set on MC65 [12] was inactive. In addition, the outcome in the data set on MC65 [13], with MC65 [4] and with SH-SY5Y [17] was Active. Also, the Activity entry in the data set on Spleen is “Toxic”; in data set [16], “Non-toxic”; in the data set with MC65 [7] it was “Dose-dependent effect”. The Papp A→B in data set [14] was 7.1 ×10⁻⁶ cm/s. In data set [15], the Papp B→A was 4.7 ×10⁻⁶ cm/s.
For the compound `COc1cc(/C=C/C(=O)/C(Cc2cn(CCCCNC(=O)CO[C@H]3CC[C@@]4(C)C(=CC[C@H]5[C@@H]6CC[C@H]([C@H](C)CCCC(C)C)[C@@]6(C)CC[C@@H]54)C3)nn2)=C(O)/C=C/c2ccc(O)c(OC)c2)ccc1O`, the inhibition entry in data set [1] was “inactive”.
Consider `COc1cc(/C=C/C(=O)/C(Cc2cn(CCCCCCNC(=O)CCNC(=O)CO[C@H]3CC[C@@]4(C)C(=CC[C@H]5[C@@H]6CC[C@H]([C@H](C)CCCC(C)C)[C@@]6(C)CC[C@@H]54)C3)nn2)=C(O)/C=C/c2ccc(O)c(OC)c2)ccc1O`, for which, in data set [10], the Activity entry is recorded as “Non-toxic”. In addition, the inhibition entry in data set [1] is “Active”.
`COc1cc(/C=C/C(=O)/C=C(O)/C=C/c2ccc(OCc3cn(CCCCCCNC(=O)CCNC(=O)CO[C@H]4CC[C@@]5(C)C(=CC[C@H]6[C@@H]7CC[C@H]([C@H](C)CCCC(C)C)[C@@]7(C)CC[C@@H]65)C4)nn3)c(OC)c2)ccc1O`: the inhibition result in [1] was “Active”.
Take `COc1cc(/C=C/C(=O)/C=C(O)/C=C/c2ccc(OCc3cn(CCCCNC(=O)CCNC(=O)CCNC(=O)CO[C@H]4CC[C@@]5(C)C(=CC[C@H]6[C@@H]7CC[C@H]([C@H](C)CCCC(C)C)[C@@]7(C)CC[C@@H]65)C4)nn3)c(OC)c2)ccc1O`: the inhibition entry in data set [1] is “Active”.
Take `CCCCNC(=O)CCC(=O)NCCCCCCn1cc(COc2ccc(/C=C/C(O)=C/C(=O)/C=C/c3ccc(O)c(OC)c3)cc2OC)nn1`: the inhibition result in [1] was “inactive”.
On to `COc1cc(/C=C/C(=O)/C(Cc2cn(CCCCNC(=O)CCNC(=O)CCNC(=O)CO[C@H]3CC[C@@]4(C)C(=CC[C@H]5[C@@H]6CC[C@H]([C@H](C)CCCC(C)C)[C@@]6(C)CC[C@@H]54)C3)nn2)=C(O)/C=C/c2ccc(O)c(OC)c2)ccc1O`, for which the inhibition result in [1] is “Active”.

Usually Papp A→B stands for how fast a substance crosses the layer from the apical side. As usually defined, the Papp B→A is how fast a substance crosses the layer from the basolateral side.
